Published values from different studies.
Read-out: cell growth or viability

Structure (SMILES) | cell line | method | tested at | time | quantity | value
CCCCCCCCCCCCCCCCCCOc1ccc(CC(=O)OCC[N+](CC)(CC)CC)cc1 | NCI-H322M | SRB | 10 µM |  | inhibition | 13.3%
CNCCC(=O)Nc1ccccc1/N=c1\cc(-c2ccc3nc(N)oc3c2)oc2ccccc12 | NCI-H1975 | CCK-8 | 1 µM |  | inhibition | 43%
Cc1nc(Nc2ncc(C(=O)Nc3c(C)cccc3Cl)s2)cc(N2CC[C@H](O)C2)n1 | KARPAS-422 | ATP luminescence | 10 µM | 72 h | inhibition | 91%
COc1ccc(NC(=O)Nc2nc3cc(-c4ccc5ncn(Cc6ccccc6)c(=O)c5c4)ccc3s2)cc1 | NCI-H1975 | MTT |  | 72 h | IC50 | > 20000 nM
CCCCCCCCCCCCCCCCCCOc1ccc(CC(=O)OCC[N+]2(C)CCOCC2)cc1 | NCI-H322M | SRB | 10 µM |  | inhibition | 3.14%
COc1ccc2/c(=N/c3ccccc3NC(=O)[C@@H](N)CO)cc(-c3ccc4c(c3)OCCO4)oc2c1 | NCI-H1975 | CCK-8 | 1 µM |  | inhibition | 1.06%
CC(C)CCn1cnc2ccc(-c3ccc4sc(NC(=O)Nc5ccc(F)cc5)nc4c3)cc2c1=O | NCI-H1975 | MTT |  | 72 h | IC50 | 960 nM
CCCCCCCCCCCCCCCCCCOc1ccc(CC(=O)OCCC[N+](C)(C)C)cc1 | NCI-H322M | SRB | 10 µM |  | inhibition | 9.97%
CCCCC(=O)Nc1ccc(-c2ccc3ncn(CCF)c(=O)c3c2)cn1 | NCI-H1975 | CCK-8 |  | 72 h | IC50 | 190 nM
Cc1nc(NC(=O)N2CCC[C@H]2C(N)=O)sc1-c1ccnc(C(C)(C)C(F)(F)F)c1 | KPL4 | ATP luminescence |  | 5 days | EC50 | 1190 nM
CCCCn1cnc2ccc(-c3ccc(NC(C)=O)nc3)cc2c1=O | NCI-H1975 | CCK-8 |  | 72 h | IC50 | > 10000 nM
NCC(=O)Nc1ccccc1/N=c1\cc(-c2ccc3c(c2)OCCO3)oc2cc(F)ccc12 | NCI-H1975 | CCK-8 | 1 µM |  | inhibition | 4.41%
CCCCCCCCCCCCCCCCCCOc1ccccc1CC(=O)OCC[N+]1(C)CCCCC1 | NCI-H322M | SRB | 10 µM |  | inhibition | 15.4%
COc1cccc(NC(=O)Nc2nc3cc(-c4ccc5ncn(CC(=O)N6CCOCC6)c(=O)c5c4)ccc3s2)c1 | NCI-H1975 | MTT |  | 72 h | IC50 | > 20000 nM
NCCC(=O)Nc1ccccc1/N=c1\cc(-c2ccc3nc(N)oc3c2)oc2ccccc12 | NCI-H1975 | CCK-8 | 1 µM |  | inhibition | 43.6%
O=C(Nc1ccc(-c2ccc3ncn(Cc4ccccc4)c(=O)c3c2)cn1)c1ccco1 | NCI-H1975 | CCK-8 |  | 72 h | IC50 | > 10000 nM
COc1cccc2c1C(=O)c1c(O)c3c(c(O)c1C2=O)C[C@@](O)(C(=O)CO)C[C@@H]3O[C@H]1C[C@H](N)[C@H](O)[C@H](C)O1 | NCI-H1975 | MTT |  | 72 h | IC50 | 67 nM

Structure (SMILES) | cell line | method | tested at | time | quantity | value
CCCCC(=O)Nc1ccc(-c2ccc3ncn(CCCC)c(=O)c3c2)cn1 | NCI-H1975 | CCK-8 |  | 72 h | IC50 | 310 nM
C[C@H](N)C(=O)Nc1ccccc1/N=c1\cc(-c2ccc3c(c2)OCO3)oc2ccccc12 | NCI-H1975 | CCK-8 | 1 µM |  | inhibition | 1.32%
CCCCC(=O)Nc1ccc(-c2ccc3ncn(CC#N)c(=O)c3c2)cn1 | NCI-H1975 | CCK-8 |  | 72 h | IC50 | > 10000 nM
O=C(Nc1cccc(C(F)(F)F)c1)Nc1nc2cc(-c3ccc4ncn(CCN5CCOCC5)c(=O)c4c3)ccc2s1 | NCI-H1975 | MTT |  | 72 h | IC50 | 1480 nM
CCCCCCCCCCCCCCCCCCOc1ccccc1CC(=O)OCCC[N+](C)(C)C | NCI-H322M | SRB | 10 µM |  | inhibition | 15.7%
CCCn1cnc2ccc(-c3ccc(N4CCCCC4=O)nc3)cc2c1=O | NCI-H1975 | CCK-8 |  | 72 h | IC50 | > 10000 nM
NCCC(=O)Nc1ccccc1/N=c1\cc(-c2ccc3nc(N)oc3c2)oc2ccc(O)cc12 | NCI-H1975 | CCK-8 | 1 µM |  | inhibition | 7.56%
O=C(Nc1cccc(F)c1)Nc1nc2cc(-c3ccc4ncn(CCN5CCOCC5)c(=O)c4c3)ccc2s1 | NCI-H1975 | MTT |  | 72 h | IC50 | > 20000 nM
CCCCCCCCCCCCCCCCCCOc1cccc(CC(=O)OCC[N+](CC)(CC)CC)c1 | NCI-H322M | SRB | 10 µM |  | inhibition | 22.3%
C[C@H](Nc1ccc2c(c1)OCCn1cc(N3C(=O)OC[C@H]3C(F)F)nc1-2)C(N)=O | KPL4 | ATP luminescence |  | 5 days | EC50 | 73.7 nM
CCCCC(=O)Nc1ccc(-c2cnc3ccn(CCC)c(=O)c3c2)cn1 | NCI-H1975 | CCK-8 |  | 72 h | IC50 | 1210 nM
Nc1ccccc1/N=c1\cc(-c2ccc3c(c2)OCO3)oc2ccccc12 | NCI-H1975 | CCK-8 | 1 µM |  | inhibition | 2.1%
CCCCNC(=O)Nc1nc2cc(-c3ccc4ncn(Cc5ccccc5)c(=O)c4c3)ccc2s1 | NCI-H1975 | MTT |  | 72 h | IC50 | 7570 nM
CCCCC(=O)Nc1ccc(-c2ccc3ncn(CC)c(=O)c3c2)cn1 | NCI-H1975 | CCK-8 |  | 72 h | IC50 | 250 nM
Oc1cccc(-c2nc(N3CCOCC3)c3oc4ncccc4c3n2)c1 | NCI-H1975 | CCK-8 | 1 µM |  | inhibition | 38%
COc1ccc(C(=O)Nc2nc3cc(-c4ccc5ncn(Cc6ccccc6)c(=O)c5c4)ccc3s2)cc1 | NCI-H1975 | MTT |  | 72 h | IC50 | > 20000 nM
